High-throughput results deposited in PubChem BioAssay by several laboratories.
Shown are actives, neighbours in structure and some others; about 1.8% of the full set was active somewhere.
Rpn11 inh: Rpn11 (human) deubiquitinase inhibition; O00487; human 26S proteasome, Ub4-pepOG fluorescence polarization; 20S core pre-blocked with epoxomicin; calls only at 20 µM; 0.59% of 360,000 active;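 active = inhibition at 20 µM, scaled to each plate's controls, above about 33%, limit read from the data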
SUMO HTRF inh: inhibitors of human SUMOylation (UBC9); P63279; inhibition, % at 35 µM; 0.36% of 290,000 active; AID 2006; HTRF SUMOylation assay, SAE1/SAE2 + UBC9, in vitro; in the data active = inhibition above about 50%, passing the limit was not always enough
TPT1 inh: blocks Candida albicans tRNA 2'-phosphotransferase; recombinant caTPT1, FP RNA substrate dephosphorylation; inhibition, % at 5 µM; 0.81% of 300,000 active; AID 1962;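 active = inhibition above the mean of all tested compounds plus 3 SD, set per screening campaign, cut at about 24% in these data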;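 note: plate controls were DMSO alone for no effect and ferristatin control at 100 nM for full effect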
HNF4A DNA FP: change in binding of human HNF4 alpha to DNA; 0.3% of 360,000 active; HNF4a-FITC DNA binding, fluorescence polarization, 1 h; P41235; activity change, % at 10 µM; in the data active = activity change above about 30%, passing the limit was not always enough
Target sequence (P41235 whole entry, looked up): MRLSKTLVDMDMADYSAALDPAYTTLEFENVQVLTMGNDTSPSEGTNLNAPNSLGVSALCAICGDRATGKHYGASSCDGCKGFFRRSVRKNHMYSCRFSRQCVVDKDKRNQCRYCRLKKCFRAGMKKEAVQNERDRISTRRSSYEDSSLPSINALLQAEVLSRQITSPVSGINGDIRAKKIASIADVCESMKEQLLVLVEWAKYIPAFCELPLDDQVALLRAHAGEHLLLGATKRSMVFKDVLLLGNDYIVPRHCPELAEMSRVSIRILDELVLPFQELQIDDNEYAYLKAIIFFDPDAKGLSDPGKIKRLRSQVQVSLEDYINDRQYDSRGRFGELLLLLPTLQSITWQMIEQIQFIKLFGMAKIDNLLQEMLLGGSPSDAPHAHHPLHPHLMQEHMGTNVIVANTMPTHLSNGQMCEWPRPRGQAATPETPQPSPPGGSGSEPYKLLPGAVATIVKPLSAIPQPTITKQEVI
SENP1 FRET inh: blocks the human SENP1 SUMO protease catalytic domain; recombinant SENP1 catalytic domain, CyPet-SUMO1-YPet FRET cleavage; inhibition, % at 10 µM; 0.21% of 360,000 active;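 active = inhibition at least 30% at 10 µM, raw YFP signal under a set limit, fluorescence ratio 0.5 to 1.5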;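 note: 0% = enzyme with DMSO and 100% = no enzyme wells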
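Test system: recombinant human SENP1 catalytic domain, His6-tagged / Medium: pH 8 Tris buffer with EDTA, NaCl, BME, BSA, NP40, catalase / Also added: SUMO1 FRET substrate flanked by Cypet and Ypet, 25 nM / Times: 50 min reaction at room temperature / Signal: FRET, CFP and YFP emission / Control set: no-enzyme low control and enzyme-plus-DMSO high control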
CSN inh: inhibitors of human CSN-mediated cullin deneddylation; Q92905; inhibition, % at 12.5 µM; 0.38% of 360,000 active; Purified CSN, SCF-Nedd8-OG deneddylation, fluorescence polarization;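 active = pattern-corrected inhibition above about 35%, with an unprinted fluorescence ratio check between 0.5 and 1.5, limit read from the data, passing the limit was not always enough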;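 note: 0% = enzyme with substrate and 100% = substrate without enzyme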
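Assay system: HEK293T-derived human Csn5 enzyme; quantity: 0.24 nM enzyme; medium: Tris/NaCl/DTT buffer, pH 7.5; also added: substrate SCFSkp2-Nedd8OG, 10 nM; doses: 12.5 µM compound; schedule: 90 min reaction at room temperature; signal: FP; read-out: % inhibition of substrate cleavage by Csn5; benchmarks: substrate-only high control, full reaction low control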
Active calls of the source: *; i = inactive; nt = no result shown; + = active, no number; ! = a repeat was not active.

SMILES	Rpn11 inh	SUMO HTRF inh	TPT1 inh	HNF4A DNA FP	SENP1 FRET inh	CSN inh
NC(=O)C1=C(N=C2CCCCC2)CCCC1	i	nt	nt	-1	1	53*
COc1ccc(Cn2c(-c3ccc(C)cc3)nc3c(c(=O)c4ccccc4n3C)c2=O)cc1	i	16	2	8	-1	44*
Cc1ccc(C(=O)Oc2oc(-c3ccccc3)nc2C=Nc2ccc(N(C)C)cc2)cc1	nt	-2	21	2	-24	47*
CCOc1ccc2c(c1)C(NC(C)=O)C(=O)N2CCN1CCOCC1 (stereo not given)	i	57*	nt	-1	1	-4
CCOc1ccc(N2CC(C(=O)OC)CC2=O)cc1 (stereo not given)	i	13	-1	50*	-2	31
C/C(CC(=O)N1CCN(C=O)CC1)=N\NC(=O)c1ccc([N+](=O)[O-])cc1	i	-15	-2	-2	4	3
O=C(Nc1ccc(Oc2ccc(Cl)cc2)c(Cl)c1)c1cc(I)cc(I)c1O	i	59*	0	-4	-5	9
C(C#CCCCCCCCCC[n+]1ccccc1)#CCCCCCCCCC[n+]1ccccc1	i	-8	-4	77*	0	35*!
Cc1ccc(C(=O)OC/C(O)=C(\C#N)c2nc3ccccc3[nH]2)cc1S(=O)(=O)N1CCOCC1	i	2	7	8	-55	1
Clc1cccc(Cl)c1C[n+]1cccc2ccccc21	i	nt	3	4	62	12
CN(Cc1nc2ccccc2c(=O)[nH]1)C(=O)c1ccc(NC(=O)CSc2nnnn2C)cc1	i	nt	nt	2	-2	-8
O=C(/C=C/c1ccccc1)C1C(=O)c2ccccc2C1=O	i	59*	0	-2	2	-10
Cc1[nH]c2ccccc2c1/C=N/n1cnnc1	i	-2	1	2	-10	-1
C1CCN(CCC2CCCCN2)CC1 (stereo not given)	i	nt	nt	-2	-7	-1
CC(=O)c1csc(COc2ccccc2)n1	i	7	-2	63*	0	2
COc1ccc2c(c1)[C@H]1[C@H](CO2)[C@H](c2ccccc2)[C@]2(C)C(=O)Nc3ccc(Br)cc3C(=O)N12	i	nt	nt	1	-3	0
Cc1cc(C(=O)NC2CCC(O)CC2)c(C)o1 (stereo not given)	i	nt	nt	-1	0	89*
CN1CCC[C@@H]1CCNC(=O)c1cccc2c1C(=O)c1ccc(N3CCCC3)cc1S2(=O)=O	nt	nt	nt	63*	5	27
Cn1cc(Cc2ccccc2)c(=O)c(Cc2ccccc2)c1	i	nt	nt	2	1	-4
O=S(=O)(N1CCOCC1)n1c(Cc2ccccc2)nc2ccccc21	i	1	0	-1	1	0
CC(Sc1ccccc1)C(=O)NCCc1ccccc1 (stereo not given)	i	-2	-4	-2	-2	50*
O=C(c1cnc(Cc2c[nH]c3ccccc23)c(I)c1)N1CCN(Cc2ccccc2)CC1	i	nt	nt	1	1	42*
O=C1NC[C@@H](Cc2ccc(O)cc2)N(CCc2cc(C(F)(F)F)cc(C(F)(F)F)c2)C1=O	nt	nt	nt	-1	-1	98*
O=C(Nc1ccc2c(c1)OCCO2)C1CCC1	i	-6	0	68*	1	-8
O=C(/C=C/c1ccc([N+](=O)[O-])cc1)N1CCN(S(=O)(=O)c2ccccc2)CC1	i	nt	nt	3	0	47*
SMILES	Rpn11 inh	SUMO HTRF inh	TPT1 inh	HNF4A DNA FP	SENP1 FRET inh	CSN inh
CCCCN(CCCC)c1nc2ccccc2nc1C(C#N)C(=O)NCCCOC (stereo not given)	nt	32	8	-1	10	99*
COc1cccc(NC(=O)CN2C(=O)NC3(CCCC3)C2=O)c1	i	1	0	-1	1	0
CC(=O)Oc1c(C)c(=O)n(C)c2ccccc12	i	5	-4	-3	2	9
O=C(N/C(=C\c1ccco1)C(=O)N1CCC(O)CC1)c1ccccc1	i	11	-2	1	1	-1
COc1ccc(-c2ccc(-c3noc(-c4ccccc4OC)n3)c(OC)n2)cc1	i	-7	12	44*	6	-2
CCCCN1C(=O)Cc2c1nc(N)c1c(N)nc(N(CCC)CCC)c(C#N)c21	i	94*	-8	5	-52	22
O=C1C=C(N(CCO)Cc2ccccc2)c2ccccc2C1=O	i	64*	nt	2	-2	17
O=C(O)CN1C(=O)/C(=C/C=C/c2ccccc2)SC1=S	i	17	0	2	1	10
COC(=O)c1ccc2c(c1)NC(=O)CS2	i	1	-2	3	-4	-2
CCOc1ccc(N=Nc2ccc(O)c3ncccc23)cc1	i	-31	nt	3	6	-1
Cc1[nH]nc2c1C(c1ccsc1C)C(C#N)=C(N)O2 (stereo not given)	i	19	-3	5	2	2
O=C1CCN2C=Nc3cccc4ccc1c2c34	i	66*	-141	-81	-20	-73
CN1CCN(C(=O)c2cccc(-c3ccc4nncn4c3)c2)CC1	i	nt	nt	3	-2	-5
NC1=NC(=O)C(=Cc2ccccc2)S1	i	nt	nt	11	0	2
CC(C)(C)C(=O)/C=c1\s/c(=C\c2ccc(-c3ccc([N+](=O)[O-])cc3)o2)c(=O)n1CC(=O)NC(N)=O	nt	27	104*	96	-33	-104
O=C1CC(N2C(=O)/C(=C/C=C/c3ccccc3)SC2=S)C(=O)N1c1ccccc1 (stereo not given)	nt	20	78*	19	-11	3
Cc1cc(=O)oc2cc(NC(=O)c3ccccc3Cl)ccc12	i	-3	-17	-2	-2	4
O=C(COC(=O)c1cncc(Br)c1)NCc1ccc2c(c1)OCO2	i	-1	5	0	-9	-7
N#Cc1ccccc1NC(=O)C1CC(=O)N(c2ccc3c4c(cccc24)CC3)C1 (stereo not given)	i	-11	-1	1	0	3
C=C1c2cccc(O)c2C(O)=C2C(=O)[C@]3(O)C(O)=C(C(N)=O)C(=O)[C@@H](N(C)C)[C@@H]3[C@@H](O)[C@H]12	i	93*	-8	-52	31*	49
CCN=C1NN=C(c2ccc(C)cc2)CS1	+	-12	20	14	15	3
CC1CCN(Cc2c(C(=O)N/N=C/c3ccccc3O)nnn2-c2nonc2N)CC1	i	54*	-1	2	-10	4
